In brackets after ≈: the same amount, converted by molar mass.
Tests used:
Format in all cases: functional
[1] = system: MDCK; assay: Tested for minimum inhibitory concentration required to reduce virus-induced cytopathicity by 50% on MDCK cell line infected with influenza A virus; settings: Canis lupus familiaris
How it was run: (§1)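 HeLa (human epithelial), MDCK (Madin-Darby canine kidney) or Vero (African green monkey kidney) cells were infected with the stated virus. The value is the concentration that reduces virus-induced cytopathicity by 50%. Values are averages of at least two separate experiments.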

[2] = system: HeLa; assay: Tested for minimum inhibitory concentration required to cause a microscopically detectable alteration of normal cell morphology by 50% on HeLa cell line; settings: Homo sapiens
How it was run: (§2)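 HeLa (human epithelial), MDCK (Madin-Darby canine kidney) or Vero (African green monkey kidney) cells were scored by microscopy. The value is the minimum concentration that causes a detectable alteration of normal cell morphology. Values are averages of at least two separate experiments.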

[3] = system: HeLa; assay: Tested for minimum inhibitory concentration required to reduce virus-induced cytopathicity by 50% on HeLa cell line infected with RSV virus; settings: Homo sapiens; how it was run: as §1
[4] = system: MDCK; assay: Tested for minimum inhibitory concentration required to reduce virus-induced cytopathicity by 50% on MDCK cell line infected with influenza B virus; settings: Canis lupus familiaris; how it was run: as §1
[5] = system: MDCK; assay: Tested for minimum inhibitory concentration required to cause a microscopically detectable alteration of normal cell morphology by 50% on MDCK cell line; settings: Canis lupus familiaris; how it was run: as §2
[6] = system: HEF; assay: Tested for minimum inhibitory concentration required to reduce virus-induced cytopathicity by 50% on HEF cell line infected with HSV-2 virus; settings: Homo sapiens
How it was run: (§3)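 Human embryonic skin-muscle fibroblasts (HEF) were infected with the stated virus. The value is the concentration that reduces virus-induced cytopathicity by 50%. Values are averages of at least two separate experiments.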

[7] = system: Vero; assay: Tested for minimum inhibitory concentration required to reduce virus-induced cytopathicity by 50% on vero cell line infected with coxsackie B4 virus; settings: Chlorocebus sabaeus; how it was run: as §1
[8] = system: HeLa; assay: Tested for minimum inhibitory concentration required to reduce virus-induced cytopathicity by 50% on HeLa cell line infected with polio 1 virus; settings: Homo sapiens; how it was run: as §1
[9] = system: CCRF-CEM; assay: Tested for minimum inhibitory concentration required to reduce virus-induced cell viability by 50% on CEM cell line; settings: Homo sapiens
[10] = system: Vero; assay: Tested for minimum inhibitory concentration required to reduce virus-induced cytopathicity by 50% on vero cell line infected with parainfluenza 3 virus; settings: Chlorocebus sabaeus; how it was run: as §1
[11] = system: Vero; assay: Tested for minimum inhibitory concentration required to reduce virus-induced cytopathicity by 50% on vero cell line infected with semliki forest virus; settings: Chlorocebus sabaeus; how it was run: as §1
[12] = system: Vero; assay: Tested for minimum inhibitory concentration required to reduce virus-induced cytopathicity by 50% on vero cell line infected with Reo 1 virus; settings: Chlorocebus sabaeus; how it was run: as §1
[13] = system: HEF; assay: Tested for minimum inhibitory concentration required to cause a microscopically detectable alteration of normal cell morphology by 50% on HEF cell line; settings: Homo sapiens
How it was run: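 Human embryonic skin-muscle fibroblasts (HEF) were used. The value is the minimum concentration that causes a microscopically detectable alteration of normal cell morphology. Values are averages of at least two separate experiments.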

[14] = system: CCRF-CEM; assay: Tested for minimum inhibitory concentration required to reduce virus-induced cytopathicity by 50% was evaluated on CEM cell line infected with HIV-1 virus; settings: Homo sapiens
[15] = system: HEF; assay: Tested for minimum inhibitory concentration required to reduce […] by 50% on HEF cell line; settings: Homo sapiens
How it was run: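 Human embryonic lung fibroblasts (HEF) were used for cell proliferation. The value is the concentration that reduces cell proliferation by 50%. Values are averages of at least two separate experiments.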

[16] = system: HEF; assay: Tested for minimum inhibitory concentration required to reduce virus-induced cytopathicity by 50% on HEF cell line infected with vaccinia virus; settings: Homo sapiens; how it was run: as §3
[17] = system: HEF; assay: Tested for minimum inhibitory concentration required to reduce virus-induced cytopathicity by 50% on HEF cell line infected with vesicular stomatitis virus; settings: Homo sapiens; how it was run: as §3
[18] = system: HEF; assay: Tested for minimum inhibitory concentration required to reduce virus-induced cytopathicity by 50% on HEF cell line infected with thymidine kinase-deficient herpes simplex virus type 1 (TK-HSV-1); settings: Homo sapiens; how it was run: as §3
[19] = system: Vero; assay: Tested for minimum inhibitory concentration required to reduce virus-induced cytopathicity by 50% on vero cell line infected with sindbis virus; settings: Chlorocebus sabaeus; how it was run: as §1
[20] = system: CCRF-CEM; assay: Tested for minimum inhibitory concentration required to reduce virus-induced cytopathicity by 50% on CEM cell line infected with HIV-2 virus; settings: Homo sapiens
[21] = system: HEF; assay: Tested for minimum inhibitory concentration required to reduce virus-induced cytopathicity by 50% on HEF cell line infected with HSV-1 virus; settings: Homo sapiens; how it was run: as §3
[22] = system: Vero; assay: Tested for minimum inhibitory concentration required to cause a microscopically detectable alteration of normal cell morphology by 50% on vero cell line; settings: Chlorocebus sabaeus; how it was run: as §2
[23] = system: Vero; assay: Tested for minimum inhibitory concentration required to cause a microscopically detectable alteration of normal cell morphology by 50% on Vero cell line; settings: Chlorocebus sabaeus; how it was run: as §2
[24] = system: HeLa; assay: tested for minimum inhibitory concentration required to cause a microscopically detectable alteration of normal cell morphology by 50% on HeLa cell line; settings: Homo sapiens; how it was run: as §2

Structure (SMILES)	MIC50 [1] [µg/mL]	MIC50 [2] [µg/mL]	MIC50 [3] [µg/mL]	MIC50 [4] [µg/mL]	MIC50 [5] [µg/mL]	MIC50 [6] [µg/mL]	MIC50 [7] [µg/mL]	MIC50 [8] [µg/mL]	MIC50 [9] [µg/mL]	MIC50 [10] [µg/mL]	MIC50 [11] [µg/mL]	MIC50 [12] [µg/mL]	MIC50 [13] [µg/mL]	MIC50 [14] [µg/mL]	MIC50 [15] [µg/mL]	MIC50 [16] [µg/mL]	MIC50 [17] [µg/mL]	MIC50 [18] [µg/mL]	MIC50 [19] [µg/mL]	MIC50 [21] [µg/mL]	other results
NC12CC3CC(CC(C3)C1)C2 [AMANTADINE]	100 (≈ 661 µM)	100 (≈ 661 µM)	> 100	> 200	> 100																
CN(C)C1CC12C1CC3CC(C1)CC2C3 (configuration not stated)	6 (≈ 29.2 µM)	≥ 400	> 200	> 100	100 (≈ 487 µM)	> 200	> 400	> 400	> 200	100 (≈ 487 µM)	> 400	400 (≈ 1950 µM)	≥ 400	> 200	> 200	> 200	> 200	> 200	> 400	> 200	MIC50 [20]: > 200 µg/mL; MIC50 [22]: > 400 µg/mL
CNCC1CC12C1CC3CC(C1)CC2C3 (configuration not stated)	> 20	40 (≈ 195 µM)	30 (≈ 146 µM)	> 20	20 (≈ 97.4 µM)	> 20	> 20	> 20	4 (≈ 19.5 µM)	> 20	> 20	> 20	40 (≈ 195 µM)	> 8	50 (≈ 243 µM)	> 20	> 20	> 20	> 20	> 20	MIC50 [20]: > 8 µg/mL; MIC50 [22]: 40 µg/mL (≈ 195 µM)
NC(=O)c1ncn([C@@H]2O[C@H](CO)[C@@H](O)[C@H]2O)n1 [RIBAVIRIN]	1.2 (≈ 4.91 µM)	> 200	2.8 (≈ 11.5 µM)	4 (≈ 16.4 µM)	> 200	> 400	300 (≈ 1230 µM)	70 (≈ 287 µM)		70 (≈ 287 µM)	20 (≈ 81.9 µM)	20 (≈ 81.9 µM)	> 400			70 (≈ 287 µM)	20 (≈ 81.9 µM)	≥ 200	70 (≈ 287 µM)	200 (≈ 819 µM)	MIC50 [22]: > 400 µg/mL
CNC1CC12C1CC3CC(C1)CC2C3 (configuration not stated)	1.2 (≈ 6.27 µM)	200 (≈ 1050 µM)	> 150	> 100	100 (≈ 523 µM)	> 70	> 70	> 100	75 (≈ 392 µM)	> 70	> 70	> 70	100 (≈ 523 µM)	> 8	90 (≈ 470 µM)	> 70	> 40	> 40	> 70	> 70	MIC50 [23]: 100 µg/mL (≈ 523 µM); MIC50 [20]: > 8 µg/mL
CN(C)CC1CC12C1CC3CC(C1)CC2C3 (configuration not stated)	> 40	100 (≈ 456 µM)	40 (≈ 182 µM)	> 100	70 (≈ 319 µM)	> 20	> 70	> 70	23 (≈ 105 µM)	> 70	> 70	> 70	40 (≈ 182 µM)	> 40	95 (≈ 433 µM)	> 20	> 20	> 20	> 70	> 20	MIC50 [20]: > 40 µg/mL; MIC50 [22]: 100 µg/mL (≈ 456 µM)
CCN1CCCC12C1CC3CC(C1)CC2C3 (configuration not stated)	2.4 (≈ 10.9 µM)		> 200	> 200	> 200	> 400	> 400	> 400	> 200	> 400	> 400	> 400	> 400	> 200	> 200	> 400	≥ 400	≥ 400	> 400	> 400	MIC50 [24]: > 400 µg/mL; MIC50 [20]: > 200 µg/mL; MIC50 [22]: > 400 µg/mL
C1CNC2(C1)C1CC3CC(C1)CC2C3 (configuration not stated)	> 30	> 200	> 200	> 200	> 200	> 200	> 200	> 200	100 (≈ 523 µM)	> 200	> 200	> 200	≥ 400	> 40	> 50	> 200	> 200	> 200	> 200	200 (≈ 1050 µM)	MIC50 [20]: > 40 µg/mL; MIC50 [22]: ≥ 400 µg/mL
CN1CCCC12C1CC3CC(C1)CC2C3 (configuration not stated)	0.56 (≈ 2.73 µM)	> 400	> 200	> 200	> 200	> 400	> 400	> 400	> 200	> 400	> 400	> 400	> 400	> 200	> 50	> 400	≥ 400	≥ 400	> 400	≥ 400	MIC50 [20]: > 200 µg/mL; MIC50 [22]: > 400 µg/mL

Reference: ChEMBL document CHEMBL1127450, “Synthesis and antiviral activity evaluation of some aminoadamantane derivatives” (1994)
